Data published in PMC5028280 (Neuropharmacology, 2016).

Key:
[1] = test system: male C57/Bl6J mice; assay: Drug discrimination, mice trained to discriminate 0.3 mg/kg JWH-018 from vehicle; assay type: in vivo, mouse; settings: for Response rates compared to vehicle: 1 mg/kg JWH-018, 10 mg/kg THC, JWH-073 across the dose range tested; for Fold less potent than JWH-018 in JWH-018 discrimination: from ED50 values; for ED50 for substitution for the 0.3 mg/kg JWH-018 training dose / Substitution for the 0.3 mg/kg JWH-018 training dose: i.p.; for ED50 for substitution for the 0.3 mg/kg JWH-018 training dose: 30 min before session; for Substitution for the 0.3 mg/kg JWH-018 training dose: percentage of responses on JWH-018-associated lever
[2] = Urinary metabolite identification; assay type: in vivo, mouse; settings: II = glucuronic acid conjugate; X = identified
[3] = target: hERG (Homo sapiens, UniProt Q12809); assay: hERG channel assay; assay type: cell-based; settings: inhibition of hERG channels, mean of 3 replicates
[4] = target: T1, 5-HT2B (Homo sapiens, UniProt P41595); assay: 5-HT2B antagonism functional assay; assay type: cell-based; settings: mean of 3 replicates; for IC50: read-out: 5-HT2B Antagonism IC50
[5] = test system: male ICR mice; assay: Functional observational battery; assay type: in vivo, mouse; settings: i.v.; for FOB Home cage activity: doses with significant differences vs vehicle: CNS Activity domain, ↓ decrease vs vehicle, N = 6/dose; for FOB Tail elevation: doses with significant differences vs vehicle: CNS Excitability domain, ↑ increase vs vehicle
Method in brief: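 Male ICR mice, each given one dose only, n=6 per dose; housed at 20–22°C on a 12-h light/dark cycle with food ad libitum. Approach and startle after observer interference were scored as categorical measures. Each compound's vehicle group was pooled into one vehicle group, and each dose was compared with it. Tests: Fisher's exact (categorical), Kruskal-Wallis (ordinal), one-way ANOVA (continuous).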

[6] = target: T1, 5-HT2B; assay: NIMH PDSP secondary binding assay, 5-HT2B; settings: read-out: 5-HT2B binding affinity Ki; mean of 3 replications
[7] = test system: male C57/Bl6J mice; assay: Drug discrimination, mice trained to discriminate 5.6 mg/kg THC from vehicle; assay type: in vivo, mouse
[8] = Muscle tone/Equilibrium domain, categorical, ---- no significant effect
[9] = Sensorimotor Reactivity domain, categorical, ---- no significant effect

Chain of hERG (Q12809 whole entry): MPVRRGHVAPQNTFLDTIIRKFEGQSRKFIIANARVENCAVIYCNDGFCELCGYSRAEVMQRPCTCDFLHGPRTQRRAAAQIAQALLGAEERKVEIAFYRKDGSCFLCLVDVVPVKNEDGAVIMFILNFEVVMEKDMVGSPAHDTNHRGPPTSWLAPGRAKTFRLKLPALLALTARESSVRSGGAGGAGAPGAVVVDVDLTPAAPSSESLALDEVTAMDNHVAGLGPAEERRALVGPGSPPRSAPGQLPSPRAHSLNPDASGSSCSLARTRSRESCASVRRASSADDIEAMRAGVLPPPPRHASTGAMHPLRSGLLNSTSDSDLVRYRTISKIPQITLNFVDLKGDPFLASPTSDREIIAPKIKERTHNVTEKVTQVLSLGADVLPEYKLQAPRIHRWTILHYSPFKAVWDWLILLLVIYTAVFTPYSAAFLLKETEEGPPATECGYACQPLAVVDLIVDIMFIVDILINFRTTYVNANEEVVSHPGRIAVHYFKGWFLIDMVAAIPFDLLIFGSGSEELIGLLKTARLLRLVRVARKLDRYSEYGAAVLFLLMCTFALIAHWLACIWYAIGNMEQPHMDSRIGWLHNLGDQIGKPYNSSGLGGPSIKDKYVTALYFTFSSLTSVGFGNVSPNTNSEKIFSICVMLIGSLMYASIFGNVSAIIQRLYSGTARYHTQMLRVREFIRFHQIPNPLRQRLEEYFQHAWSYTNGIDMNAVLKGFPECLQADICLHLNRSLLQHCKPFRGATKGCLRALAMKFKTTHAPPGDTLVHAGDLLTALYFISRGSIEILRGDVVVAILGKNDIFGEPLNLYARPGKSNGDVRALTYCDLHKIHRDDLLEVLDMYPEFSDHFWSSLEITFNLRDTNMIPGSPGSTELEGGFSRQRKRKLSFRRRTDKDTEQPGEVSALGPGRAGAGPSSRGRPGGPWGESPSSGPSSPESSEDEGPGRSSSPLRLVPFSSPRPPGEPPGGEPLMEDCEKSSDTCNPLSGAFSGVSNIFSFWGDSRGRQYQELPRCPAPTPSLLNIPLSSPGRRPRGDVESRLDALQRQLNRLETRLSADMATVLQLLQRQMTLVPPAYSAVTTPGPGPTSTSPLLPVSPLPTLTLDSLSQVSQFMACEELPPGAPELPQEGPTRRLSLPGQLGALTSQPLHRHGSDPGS
T1 sequence (P41595 whole entry, the tested form may be a part): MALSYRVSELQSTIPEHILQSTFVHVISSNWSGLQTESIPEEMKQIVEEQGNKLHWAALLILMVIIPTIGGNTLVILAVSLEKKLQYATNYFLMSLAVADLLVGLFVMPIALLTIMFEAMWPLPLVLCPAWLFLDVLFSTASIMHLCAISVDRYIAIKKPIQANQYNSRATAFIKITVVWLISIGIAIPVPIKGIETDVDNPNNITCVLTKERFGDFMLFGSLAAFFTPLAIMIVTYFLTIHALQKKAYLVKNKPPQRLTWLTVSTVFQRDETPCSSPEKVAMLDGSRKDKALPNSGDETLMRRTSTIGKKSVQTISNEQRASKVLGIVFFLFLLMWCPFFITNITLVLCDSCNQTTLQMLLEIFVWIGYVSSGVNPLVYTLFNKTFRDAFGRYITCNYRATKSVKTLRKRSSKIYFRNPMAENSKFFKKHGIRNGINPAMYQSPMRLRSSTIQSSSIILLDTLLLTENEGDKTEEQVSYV

| Structure (SMILES) | hERG Channels Emax [3] | 5-HT2B Antagonism Emax [4] | IC50 [4] | FOB Home cage activity: doses with significant differences vs vehicle [5] | FOB Gait: doses with significant differences vs vehicle [5, 8] | FOB Muscle tone: doses with significant differences vs vehicle [5, 8] | FOB Posture: doses with significant differences vs vehicle [5, 8] | FOB Startle response: doses with significant differences vs vehicle [5, 9] | Ki [6] | Response rates compared to vehicle [1] | Fold less potent than JWH-018 in JWH-018 discrimination [1] | ED50 for substitution for the 0.3 mg/kg JWH-018 training dose [1] | Substitution for the 0.3 mg/kg JWH-018 training dose [1] | FOB Tail elevation: doses with significant differences vs vehicle ([5]; ---- no significant effect) | also measured |
| --- | --- | --- | --- | --- | --- | --- | --- | --- | --- | --- | --- | --- | --- | --- | --- |
| Cc1c(C(=O)NN2CCCCC2)nn(-c2ccc(Cl)cc2Cl)c1-c1ccc(Cl)cc1 [rimonabant] | – | – | – | – | – | – | – | – | – | – | – | – | – | – | Response rates in antagonism tests ([1]; 3 mg/kg antagonist with vehicle or 0.3 mg/kg JWH-018): significantly decreased |
| CCCCCn1cc(C(=O)c2ccc(CC)c3ccccc23)c2ccccc21 [JWH-210] | lacked efficacy | 100% | 2870 µM | ↓ (0.1-3) mg/kg | (0.1-3) mg/kg | (0.3-3) mg/kg | (0.1-3) mg/kg | (0.3-3) mg/kg | – | – | – | – | – | – | Monohydroxylation metabolite in urine, phase II [2]: no monohydroxyl glucuronide was observed; hERG Channels EC50 [3]: Not active; FOB Exophthalmus: doses with significant differences vs vehicle ([5]; Autonomic Effects domain, categorical, ---- no significant effect): (0.3) mg/kg |
| CCCCn1cc(C(=O)c2cccc3ccccc23)c2ccccc21 [JWH-073] | 59% | 100% | 19.3 µM | ↓ (0.3-3) mg/kg | (0.3-3) mg/kg | (1-3) mg/kg | (1-3) mg/kg | (3) mg/kg | 0.184 µM | significant decreases were not observed | about 5 fold | 2.11 µmol/kg | fully and dose-dependently substituted | ↑ (1) mg/kg | EC50 ([3]; read-out: hERG Channels EC50): 9.71 µM; FOB Forelimb placing: doses with significant differences vs vehicle [5, 8]: (0.3) mg/kg; FOB Approach response: doses with significant differences vs vehicle [5, 9]: (1-3) mg/kg |
| CCCCCc1cc(O)c2c(c1)OC(C)(C)[C@@H]1CCC(C)=C[C@@H]21 [THC, Δ^9-tetrahydrocannabinol, reference compound] | – | – | – | ↓ (0.3-10) mg/kg | – | – | (3-10) mg/kg | – | 0.765 µM | significantly decreased response rates | ~10 fold | 4.08 µmol/kg | fully and dose-dependently substituted | ↑ (3) mg/kg | – |
| CN1CCN2c3ccccc3Cc3ccccc3C2C1 (stereo not shown) [mianserin] | – | – | – | – | – | – | – | – | – | – | – | – | failed to substitute for or antagonize | – | Percentage of THC-lever responding, mianserin 0.1, 0.3, and 3 mg/kg ([7]; co-administered with either vehicle or 5.6 mg/kg THC): did not alter this pattern; Percentage of THC-lever responding, 1 mg/kg mianserin plus 5.6 mg/kg THC ([7]; compared to 5.6 mg/kg THC alone): significantly lower; Substitution for THC in mice trained to discriminate THC ([7]; mianserin tested alone, i.p.): did not substitute; Overall responding on both levers (response rate), 3 mg/kg mianserin ([7]; with vehicle or THC): significantly suppressed; Responding on the JWH-018 lever, 3 mg/kg mianserin co-administered with 0.3 mg/kg JWH-018 ([1]; compared to 0.3 mg/kg JWH-018 alone): significantly decreased; Responding on the JWH-018 lever, 3 mg/kg mianserin (plus vehicle) ([1]; compared to vehicle alone): significantly increased; Substitution of the JWH-018 training dose (0.3 mg/kg), mianserin at doses up 1 mg/kg ([1]; mianserin plus 0.3 mg/kg JWH-018): not altered; Overall response rate, mianserin 1 and 3 mg/kg administered with JWH-018 ([1]; mouse, in vivo): significantly suppressed |
